Shown are actives, neighbours in structure and some others; about 2.4% of the full set was active somewhere.
SUMO1-SIM PPI – SUMO1-SIM interaction modulation; P63165; SUMO1 binding to a labelled peptide, TR-FRET, 1 h; inhibition, % at 20 µM; 360,000 compounds, 0.33% hits; in the data active = inhibition above about 37%
Target sequence (P63165 whole entry, looked up): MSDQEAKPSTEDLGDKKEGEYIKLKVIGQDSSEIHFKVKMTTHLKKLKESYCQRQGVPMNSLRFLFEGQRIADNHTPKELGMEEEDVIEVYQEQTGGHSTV
LMPTP block – LMPTP (human) inhibition; recombinant LMPTP-A, OMFP fluorogenic substrate, fluorescence intensity; inhibition, % at 20 µM; P24666; 360,000 compounds, 0.22% hits;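 active = compounds that cut the enzyme signal by at least half of the control window in the single-dose screen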
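Test system: LMPTP-A phosphatase enzyme; input: 0.625 nM LMPTP-A final; reagent: OMFP substrate, 400 µM final; compound dosing: 20 µM single dose, 3% DMSO; incubation: 50 min dark incubation at room temperature; measured by: endpoint fluorescence intensity from OMFP dephosphorylation; measure: % inhibition relative to no-enzyme and uninhibited control wells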
Scp-1 inhibitor – blocks human Scp-1 phosphatase activity | 340,000 compounds, 0.88% hits | Q9GZU7 | Recombinant Scp1, phosphopeptide, malachite green phosphate absorbance | inhibition, % at 20 µM;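 active = inhibition above about 50% at 20 µM, limit read from the data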
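Test system: SCP-1 phosphatase catalytic domain, residues 76-261 | Compound dosing: One concentration, 20 µM, with 1.0% DMSO | Schedule: 45 min room-temperature reaction, 5 min colour, 30 min stabiliser | Detection: Absorbance at 630 nm | Read-out basis: % inhibition of SCP-1 phosphate liberation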
STEP inh – STEP (human) phosphatase inhibition. P54829. recombinant STEP, OMFP fluorogenic substrate, fluorescence. inhibition, % at 20 µM. 360,000 compounds, 0.25% hits. AID 588621;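 active = inhibition at 20 µM, scaled per plate between control wells, above about 37%, limit read from the data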
Target sequence (P54829 whole entry, looked up): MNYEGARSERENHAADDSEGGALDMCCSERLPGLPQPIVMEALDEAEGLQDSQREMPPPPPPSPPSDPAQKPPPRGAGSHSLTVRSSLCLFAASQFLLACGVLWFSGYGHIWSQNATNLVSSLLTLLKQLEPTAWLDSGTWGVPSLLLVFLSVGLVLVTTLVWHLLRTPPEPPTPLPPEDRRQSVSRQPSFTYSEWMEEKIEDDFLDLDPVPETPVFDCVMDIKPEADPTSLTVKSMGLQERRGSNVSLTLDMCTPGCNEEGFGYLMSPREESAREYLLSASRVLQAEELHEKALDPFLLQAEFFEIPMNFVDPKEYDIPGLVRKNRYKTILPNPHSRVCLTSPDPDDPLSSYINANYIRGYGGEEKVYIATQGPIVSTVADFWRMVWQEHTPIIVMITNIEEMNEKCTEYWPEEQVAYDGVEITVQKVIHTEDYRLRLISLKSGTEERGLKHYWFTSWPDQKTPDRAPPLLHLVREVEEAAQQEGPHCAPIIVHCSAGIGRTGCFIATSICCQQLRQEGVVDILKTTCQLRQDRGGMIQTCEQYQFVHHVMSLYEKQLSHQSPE
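Also added – OMFP at 25 µM · Test system – STEP tyrosine phosphatase · Technique – FITC-channel fluorescence of OMFP product · Schedule – 20 min at room temperature, dark · Evaluation – control-normalized % inhibition with plate pattern correction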
NadD block – inhibitors of Staphylococcus aureus NadD; purified NadD enzyme, colorimetric absorbance read-out; AID 602399; 360,000 compounds, 0.78% hits; inhibition, % at 20 µM; in the data active = inhibition above about 26%
DNMT1 inh – DNMT1 (human) enzyme inhibition; P26358; DNMT1 molecular beacon, Hinp1I cleavage, fluorescence; inhibition (reported as % activation of signal), % at 10 µM; 360,000 compounds, 0.83% hits; AID 588458; in the data active = inhibition above about 50%
DNMT1 confirm – confirmation of human DNMT1 inhibitors | 2,300 compounds, 8% hits | DNMT1 molecular beacon HinP1I cleavage, fluorescence | inhibition, % at 10 µM | AID 602385 | shares compounds with DNMT1 inh;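 active = average inhibition of at least 30% in the single-concentration confirmation test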
DNMT1 interf – beacon fluorescence artifact counter-screen | 2,300 compounds, 1% hits | activation (fluorescence interference), % at 10 µM | AID 602387 | shares compounds with DNMT1 inh | DNMT1 molecular beacon spectral interference counterscreen, fluorescence 485/520;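 active = activation of at least 30% at 10 µM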;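 also: DNMT1 catalytic domain with a HinP1I cleavage step and a FAM/dabcyl DNA beacon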
STEP inh conf – STEP (human) phosphatase inhibition, single concentration confirmation | shares compounds with STEP inh | recombinant STEP, OMFP fluorogenic substrate, fluorescence | inhibition, % at 20 µM | 520 compounds, 32% hits; call rule not given here
NadD inh conf – confirmation of Staphylococcus aureus NadD inhibitors; shares compounds with NadD block; purified S. aureus NadD, colorimetric enzyme assay; inhibition, % at 20 µM; 2,000 compounds, 13% hits; AID 624309; in the data active = inhibition mostly above about 42%, no sharp cut-off; inactive = mostly below about 42%
Large screens that a line does not name were inactive (follow-up assays come after a bar, where shown).

O=C1NCN(c2ccccc2)C12CCN(C(c1cccc3ccccc13)c1nnnn1C1CCCCC1)CC2 (configuration not stated)	NadD block 30 (no result: Scp-1 inhibitor) | NadD inh conf inactive
Nc1c(C(=O)OCC2CCCO2)c2nc3ccccc3nc2n1Cc1cccs1 (configuration not stated)	DNMT1 inh 73 | DNMT1 confirm inactive | DNMT1 interf inactive
C=CCn1c(O)c(/C=N/N2CCCCC2c2cccnc2)c(=O)[nH]c1=S (configuration not stated)	STEP inh 42 | STEP inh conf inactive
CCN1C(=O)/C(=C/c2ccc3c(c2)CCN3CCCCl)C(=O)NC1=S	NadD block 31, DNMT1 inh 102 | DNMT1 confirm inactive | DNMT1 interf inactive
C[C@]12CC[C@H](N)CC1=CCC1C2CC[C@@]2(C)C1CC[C@@H]2O (some centres not stated)	none
C[C@]12CC[C@@H](O)CC1=CCC1C2CC[C@@]2(C)C1CC[C@@H]2N (some centres not stated)	DNMT1 inh 81 | DNMT1 confirm inactive | DNMT1 interf inactive
COc1cc(/C=C2\C(=O)NC(=O)N(c3ccccc3)C2=O)cc(OC)c1O	none
COc1ccc(CCC(=O)N2CCC3(CC2)OCCO3)cc1	none
CC(N)Cc1c[nH]c2ccc(OCc3cccs3)cc12 (configuration not stated)	none
O=C(CCc1nc(-c2ccccc2F)no1)N1CCC2(CC1)OCCO2	DNMT1 inh 58 | DNMT1 confirm inactive | DNMT1 interf inactive
Cc1cccc(C)c1-n1nnnc1C(CCc1ccccc1)N1CCC2(CC1)C(=O)NCN2c1ccccc1 (configuration not stated)	NadD block 41 (no result: Scp-1 inhibitor) | NadD inh conf inactive
COC(=O)C1=C(c2ccccc2)C[C@@H]2CC[C@H]1N2C(=O)NCCS(C)=O (some centres not stated)	none
Clc1ccc(-c2nc3ccc(Cl)cn3c2CN2CCOCC2)cc1	DNMT1 inh 73 | DNMT1 confirm inactive | DNMT1 interf inactive
O=C1NC(=O)N(c2ccccc2)C(=O)/C1=C/C=C/c1ccco1	DNMT1 inh 65 | DNMT1 confirm inactive | DNMT1 interf inactive
COC(=O)C1=C(c2ccc(S(C)(=O)=O)cc2)C[C@@H]2CC[C@H]1N2C(=O)N1CCOCC1	DNMT1 inh 67 | DNMT1 confirm inactive | DNMT1 interf inactive
C[C@]12CCC(OC(=O)CCC(=O)O)CC1=CCC1C2CC[C@]2(C)C(=O)CCC12 (some centres not stated)	DNMT1 inh 91 | DNMT1 confirm inactive | DNMT1 interf inactive
CC(C)OC(=O)c1c(N)n(Cc2ccco2)c2nc3ccccc3nc12	none
C[C@H]1CC[C@@H]2[C@@H](C)[C@H]3[C@H](C[C@H]4[C@@H]5CC=C6C[C@@H](O[C@@H]7O[C@H](CO)[C@H](O)[C@H](O[C@@H]8O[C@H](CO)[C@@H](O)[C@H](O)[C@H]8O)[C@H]7O[C@@H]7O[C@@H](C)[C@H](O)[C@@H](O)[C@H]7O)CC[C@]6(C)[C@H]5CC[C@]34C)N2C1	none
CN1OC[C@@H]2COc3ccc4ccccc4c3[C@@H]21	none
C[C@]12CC[C@H](OC(=O)CCC(=O)O)CC1=CCC1C2CC[C@@]2(C)C1CC[C@@H]2OC(=O)CCC(=O)O (some centres not stated)	none
CN1CCc2nc(SCc3cccc(Br)c3)c(C#N)cc2C1	DNMT1 inh 70 | DNMT1 confirm inactive | DNMT1 interf inactive
CCN(C(=O)COC(=O)Cc1ccccc1)c1c(N)n(Cc2ccccc2)c(=O)[nH]c1=O	DNMT1 inh 86 | DNMT1 confirm inactive | DNMT1 interf inactive
O=C1NC(=S)N(C2CC2)C(=O)/C1=C/c1ccc2c(c1)CCN2CCCCl	DNMT1 inh 87 | DNMT1 confirm inactive | DNMT1 interf inactive
CCOc1cc(C2C(C#N)=C(N)Oc3c2c(=O)oc2ccccc32)ccc1OC(=O)c1cccs1 (configuration not stated)	NadD block 31 | NadD inh conf inactive
Nc1c(C(=O)NCC2CCCO2)c2nc3ccccc3nc2n1Cc1ccco1 (configuration not stated)	none
C=CCN1C(=O)/C(=C/c2ccc3c(c2)CCCN3CCC)C(=O)NC1=S	none
O=C1NC(=O)N(Cc2ccc(F)cc2)C(=O)/C1=C\c1ccoc1	Scp-1 inhibitor 64, DNMT1 inh 88 | DNMT1 confirm inactive | DNMT1 interf inactive
N#CC1=C(N)Oc2c(c(=O)oc3ccccc23)C1c1cccnc1 (configuration not stated)	none
CN(C)c1ccc2c(c1)N=C(c1ccco1)OP2(=S)N1CCOCC1 (configuration not stated)	STEP inh 36 | STEP inh conf inactive
CN(C)c1ccc(/C=C2\C(=O)NC(=O)N(Cc3ccc(F)cc3)C2=O)cc1	none
CN(C)c1ccc(CCN2CCOCC2)cc1	none
CC(N)Cc1c[nH]c2ccc(O)cc12 (configuration not stated)	DNMT1 inh 76 | DNMT1 confirm inactive | DNMT1 interf inactive
COCCOC(=O)c1c(N)n(Cc2ccco2)c2nc3ccccc3nc12	SUMO1-SIM PPI 49, DNMT1 inh 66 | DNMT1 confirm inactive | DNMT1 interf inactive
O=C(NCCCN1CC1)Nc1cccc2ccccc12	NadD block 34 | NadD inh conf inactive
COC(=O)c1c(N)n(Cc2ccc(OC)cc2)c2nc3ccccc3nc12	DNMT1 inh 70 | DNMT1 confirm inactive | DNMT1 interf inactive
O=P(Oc1ccccc1)(Oc1ccccc1)C(O)c1ccc(Cl)cc1 (configuration not stated)	none
CCn1c(O)c(C=Nc2ccc(S(N)(=O)=O)cc2)c(=O)n(CC)c1=S	none
COc1ccc(Cn2c(N)c(C(=O)NCc3ccco3)c3nc4ccccc4nc32)cc1OC	SUMO1-SIM PPI 36, DNMT1 inh 87 | DNMT1 confirm inactive | DNMT1 interf inactive
